{"data": "Published values collected from several papers", "target": "Rho-associated protein kinase 1 (ROCK1, Homo sapiens, UniProt Q13464)", "note": "Protocols differ between the studies behind these lines."}
{"SMILES": "O=C(O)c1cc(-c2ccc(C3CCNCC3)cc2)c2ccc(-c3ccc(C(F)(F)F)cc3)cc2c1", "test": "cell-free assay, competition with immobilised ligand", "setting": "1 µM", "remaining binding": "100%"}
{"SMILES": "O=C(c1ccc(Nc2ncc(Cl)c(-c3cc4ccccc4s3)n2)cc1)N1CCC(N2CCCC2)CC1", "test": "binding, competition with immobilised ligand", "setting": "1 µM", "remaining binding": "4.5%"}
{"SMILES": "COc1cnc(Nc2cccc(S(N)(=O)=O)c2)nc1N1CCN(c2ccccc2)CC1", "test": "binding, competition with immobilised ligand", "setting": "1 µM", "remaining binding": "78%"}
{"SMILES": "C[C@H](c1ccnc(Nc2nc3ccc(-c4cc(N(C)C)ncn4)cc3[nH]2)c1)N1CCN(C(=O)CC(F)(F)F)CC1", "test": "cell-free assay, competition with immobilised ligand", "setting": "0.1 µM", "remaining binding": "100%"}
{"SMILES": "c1cncc(-c2cccc(Nc3nccc(NC4CCCCC4)n3)c2)c1", "test": "binding, competition with immobilised ligand", "setting": "10 µM", "remaining binding": "10%"}
{"SMILES": "COc1ccnn2ncc(-c3ccnc(N(C)C)n3)c12", "test": "binding", "setting": "1 µM", "remaining binding": "93%"}
{"SMILES": "O=C(NCC1CCOCC1)c1n[nH]cc1NC(=O)c1c(F)cccc1F", "test": "binding, competition with immobilised ligand", "setting": "1 µM", "remaining binding": "83%"}
{"SMILES": "CO[C@H]1CC[C@H](CNc2ccc(S(=O)(=O)NC(=O)c3ccc(N4CCN(CC5=C(c6ccc(Cl)cc6)CC(C)(C)CC5)CC4)cc3Oc3cnc4[nH]ccc4c3)cc2[N+](=O)[O-])CC1", "test": "cell-free assay, competition with immobilised ligand", "setting": "1 µM", "remaining binding": "70%"}
{"SMILES": "Nc1ncc2c(n1)-c1c([nH]c3ccc(C#CC4CC4)cc13)CCCC2", "test": "binding, competition with immobilised ligand", "setting": "1 µM", "remaining binding": "100%"}
{"SMILES": "CS(=O)(=O)c1cc(C2(NC(=O)c3cncc4c3cnn4-c3ccc(F)cc3)CC2)ccn1", "test": "cell-free assay, competition with immobilised ligand", "setting": "1 µM", "remaining binding": "79%"}
{"SMILES": "C[C@@H]1CCN(c2nccc(-c3cnn4ncccc34)n2)C1", "test": "binding", "setting": "1 µM", "remaining binding": "86%"}
{"SMILES": "C[C@H](c1ccc(F)cc1)N(Cc1cccc(C(=O)O)c1)C(=O)c1cnc2ccccc2c1", "test": "cell-free assay, competition with immobilised ligand", "setting": "1 µM", "remaining binding": "100%"}
{"SMILES": "CN(c1nccc(-c2cnn3ncccc23)n1)C1CC1", "test": "binding", "setting": "1 µM", "remaining binding": "100%"}
{"SMILES": "CCCOc1ccc([C@H]2[C@H](C(=O)O)[C@@H](c3ccc4c(c3)OCO4)CN2CC(=O)Nc2c(CC)cccc2CC)cc1", "test": "cell-free assay, competition with immobilised ligand", "setting": "1 µM", "remaining binding": "65%"}
{"SMILES": "N[C@@H]1CCN(c2nccc(-c3cnn4ncccc34)n2)C1", "test": "binding", "setting": "1 µM", "remaining binding": "94%"}
{"SMILES": "CC(=O)c1c(NS(C)(=O)=O)c2cc(-c3ccc(Cl)cc3)c(-c3ccc(Cl)cc3Cl)nc2n(C)c1=O", "test": "cell-free assay, competition with immobilised ligand", "setting": "1 µM", "remaining binding": "85%"}
{"SMILES": "c1cnn2ncc(-c3ccnc(N4CCC45COC5)n3)c2c1", "test": "binding", "setting": "1 µM", "remaining binding": "77%"}
{"SMILES": "CCN1CCN(Cc2ccc(C(=O)Nc3ccc(C)c(Oc4ccc5c(c4)CC(=O)N5)c3)cc2C(F)(F)F)CC1", "test": "binding, competition with immobilised ligand", "setting": "1 µM", "remaining binding": "69%"}
{"SMILES": "O=C(NCCCN1CCOCC1)c1ccc(Nc2ncc(Cl)c(-c3ccc(Cl)s3)n2)cc1", "test": "binding, competition with immobilised ligand", "setting": "1 µM", "remaining binding": "90%"}
{"SMILES": "CN(C)c1nccc(-c2cnc3ncccn23)n1", "test": "binding", "setting": "1 µM", "remaining binding": "74%"}
{"SMILES": "O=C(NCCCN1CCOCC1)c1ccc(Nc2nccc(-c3cc4ccccc4s3)n2)cc1", "test": "binding, competition with immobilised ligand", "setting": "1 µM", "remaining binding": "54%"}
{"SMILES": "CN(C)c1nccc(-c2cnn3ncccc23)n1", "test": "binding", "setting": "1 µM", "remaining binding": "100%"}
